Measurements published in ChEMBL document CHEMBL3351571, “Peptidomimetics of Arg-Phe-NH2 as small molecule agonists of Mas-related gene C (MrgC) receptors” (Bioorg Med Chem, 2014).
pEC50: −log10 of the molar value. Calls of active or inactive are those of the source. No cut-off for these calls is given here. Square brackets hold non-standard residues; d marks the D form. Peptide text beside a SMILES is read from it. dPhe(4-guanidino) = N=C(N)Nc1ccc(C[C@@H](N)C(=O)O)cc1; Phe(4-guanidino) = N=C(N)Nc1ccc(C[C@H](N)C(=O)O)cc1

Columns and labels:
Assay type in all cases: cell-based
[1] = biological target: T1, Mas-related G-protein coupled receptor member X1 (Mus musculus, UniProt Q8CIP3); experiment: Agonist activity at mouse MrgC11 transfected in HEK293 cells by FLIPR assay
T1 sequence (Q8CIP3 whole entry): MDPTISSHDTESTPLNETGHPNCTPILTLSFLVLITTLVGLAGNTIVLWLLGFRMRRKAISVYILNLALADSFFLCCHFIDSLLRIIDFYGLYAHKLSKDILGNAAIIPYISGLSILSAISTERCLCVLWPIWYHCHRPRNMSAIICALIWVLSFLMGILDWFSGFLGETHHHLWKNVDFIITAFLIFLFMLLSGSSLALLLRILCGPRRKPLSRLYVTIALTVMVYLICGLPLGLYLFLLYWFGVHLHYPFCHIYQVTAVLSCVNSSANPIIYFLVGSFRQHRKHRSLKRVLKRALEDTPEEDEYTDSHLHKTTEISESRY
Method in brief: (§1)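 Rodent Mrg receptors were transiently transfected into HEK293 or KNRK cells, which were plated at 25,000 cells/well and imaged 2 days later. Cells were loaded with 2 μM Fluo 4AM and 1% Trypan Red in HBSS for 50 min at 37°C, then held 10 min at room temperature.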

[2] = biological target: T2, Mas-related G-protein coupled receptor member X1 (Homo sapiens, UniProt Q96LB2); experiment: Agonist activity at human MrgX1 transfected in HEK293 cells by FLIPR assay
Method in brief: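 Human MrgX1 stably expressed in HEK293 cells, plated at 25,000 cells/well 2 days before imaging. Cells loaded with 2 μM Fluo 4AM plus 1% Trypan Red in HBSS for 50 min at 37°C, then equilibrated 10 min at room temperature. Serial dilutions in HBSS added alongside BAM 8-22 (positive) and HBSS (negative) controls.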

[3] = biological target: T3, Mas-related G-protein coupled receptor member X1 (Rattus norvegicus, UniProt Q8R4G1); experiment: Agonist activity at rat MrgX1 transfected in HEK293 cells by FLIPR assay; method in brief: as §1
T3 sequence (Q8R4G1 whole entry): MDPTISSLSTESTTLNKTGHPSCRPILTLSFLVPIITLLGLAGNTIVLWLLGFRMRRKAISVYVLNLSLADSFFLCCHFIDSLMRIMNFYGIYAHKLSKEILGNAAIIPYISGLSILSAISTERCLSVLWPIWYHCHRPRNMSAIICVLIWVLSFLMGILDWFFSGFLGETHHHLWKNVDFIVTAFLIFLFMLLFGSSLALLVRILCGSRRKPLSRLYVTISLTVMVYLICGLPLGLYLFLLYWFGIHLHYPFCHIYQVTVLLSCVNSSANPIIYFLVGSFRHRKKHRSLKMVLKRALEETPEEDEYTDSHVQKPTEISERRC

[4] = biological target: T2, Mas-related G-protein coupled receptor member X1; experiment: Antagonist activity at human MrgX1 transfected in HEK293 cells at 200 uM by FLIPR assay

T2 sequence (Q96LB2 whole entry): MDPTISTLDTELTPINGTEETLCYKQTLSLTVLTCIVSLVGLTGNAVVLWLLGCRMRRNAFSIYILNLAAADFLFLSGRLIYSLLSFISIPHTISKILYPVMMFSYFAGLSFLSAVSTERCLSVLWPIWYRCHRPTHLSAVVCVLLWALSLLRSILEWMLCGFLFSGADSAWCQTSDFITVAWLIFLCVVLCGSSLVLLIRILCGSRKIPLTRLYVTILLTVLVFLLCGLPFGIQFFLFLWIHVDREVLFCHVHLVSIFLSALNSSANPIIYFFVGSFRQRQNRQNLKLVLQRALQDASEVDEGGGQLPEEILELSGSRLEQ

SMILES | pEC50 [1] | pEC50 [2] | pEC50 [3] | Activity [4]
N=C(N)Nc1ccc(C[C@H](N)C(=O)N[C@@H](Cc2ccccc2)C(N)=O)cc1 (H-[Phe(4-guanidino)]-Phe-NH2) | 4.80 | < 4.00 | 4.30 | –
COc1ccc(-c2ccc(C(=O)Nc3cccc(Cn4ncc(N5CCNCC5)cc4=O)c3C)cc2)cn1 | < 5.70 | 7.60 | < 5.70 | –
N=C(N)Nc1ccc(C[C@@H](N)C(=O)N[C@@H](Cc2ccccc2)C(N)=O)cc1 (H-[dPhe(4-guanidino)]-Phe-NH2) | 5.90 | < 4.00 | 6.20 | inactive
N=C(N)N1CCC(C(N)C(=O)N[C@@H](Cc2ccccc2)C(N)=O)CC1 (some centres undefined) | 6.10 | < 4.00 | 5.40 | –
N=C(N)NC[C@@H]1CN[C@H](C(=O)N[C@@H](Cc2ccccc2)C(N)=O)C1 | 6.30 | < 4.00 | < 4.00 | –
N=C(N)N[C@@H]1CN[C@H](C(=O)N[C@@H](Cc2ccccc2)C(N)=O)C1 | 5.10 | < 4.00 | < 4.00 | –
